Assay results taken from ChEMBL document CHEMBL2176916, “Mimicking the intramolecular hydrogen bond: synthesis, biological evaluation, and molecular modeling of benzoxazines and quinazolines as potential antimalarial agents” (J Med Chem, 2012).
Values after ≈ are worked out from the molar mass of the structure shown. Active and inactive are the calls of the source. The rule behind the calls is not given here.

Experiments:
Plasmodium falciparum [1] = assay: Antiplasmodial activity against chloroquine-resistant Plasmodium falciparum W2 infected in human RBCs after 72 hrs by parasite lactate dehydrogenase assay; format: functional, organism-based; settings: W2, 72 h
How it was run: (§1)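 Asynchronous cultures (parasitemia 1−1.5%, 1% final hematocrit) in human type A-positive RBCs, RPMI 1640 with 1% AlbuMax, hypoxanthine, Hepes and glutamine. Exposed to serial dilutions (DMSO <1% final) for 72 h at 37 °C under 1% O₂/5% CO₂/94% N₂. Growth read as pLDH activity at OD₆₅₀ (modified Makler method).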

Plasmodium falciparum [2] = assay: Antiplasmodial activity against chloroquine-sensitive Plasmodium falciparum D10 infected in human RBCs after 72 hrs by parasite lactate dehydrogenase assay; format: functional, organism-based; settings: D10, 72 h; how it was run: as §1
Plasmodium falciparum [3] = assay: Resistant index, ratio of IC50 for chloroquine-resistant Plasmodium falciparum W2 to IC50 for chloroquine-sensitive Plasmodium falciparum D10; format: functional
[4] = Cytotoxicity against mouse NIH/3T3 cells assessed as cell viability after 24 hrs by neutral red uptake assay; format: cell-based, NIH3T3; settings: read-out: TC50
How it was run: (§2)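 NIH3T3 cells grown in DMEM and HepG2 in EMEM, both with 10% FCS, glutamine/penicillin/streptomycin and non-essential amino acids, 37 °C, 5% CO₂. Cells trypsinized at confluence and resuspended. Viability by neutral red uptake after 24 h exposure. Student's t test, p < 0.05.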

[5] = Cytotoxicity against human HepG2 cells assessed as cell viability after 24 hrs by neutral red uptake assay; format: cell-based; settings: read-out: TC50; how it was run: as §2
[6] = Chemical stability in DMSO/D2O mixture solution at 25 degC by NMR analysis; format: physicochemical
[7] = Chemical stability of the compound at pH 7.4 at 37 degC by NMR analysis; format: physicochemical; settings: buffer
[8] = Chemical stability of the compound at pH 2 at 37 degC after 1 hr by NMR analysis; format: physicochemical; settings: buffer, pH 2, 1 h
[9] = target: T1, Chloroquine resistance transporter (Plasmodium falciparum, UniProt Q9N623); assay: Inhibition of chloroquine-resistant Plasmodium falciparum Dd2 CRT expressed in Xenopus laevis oocytes assessed as reduction in [3H]-chloroquine uptake after 1.5 to 2 hrs
T1 sequence (Q9N623 whole entry): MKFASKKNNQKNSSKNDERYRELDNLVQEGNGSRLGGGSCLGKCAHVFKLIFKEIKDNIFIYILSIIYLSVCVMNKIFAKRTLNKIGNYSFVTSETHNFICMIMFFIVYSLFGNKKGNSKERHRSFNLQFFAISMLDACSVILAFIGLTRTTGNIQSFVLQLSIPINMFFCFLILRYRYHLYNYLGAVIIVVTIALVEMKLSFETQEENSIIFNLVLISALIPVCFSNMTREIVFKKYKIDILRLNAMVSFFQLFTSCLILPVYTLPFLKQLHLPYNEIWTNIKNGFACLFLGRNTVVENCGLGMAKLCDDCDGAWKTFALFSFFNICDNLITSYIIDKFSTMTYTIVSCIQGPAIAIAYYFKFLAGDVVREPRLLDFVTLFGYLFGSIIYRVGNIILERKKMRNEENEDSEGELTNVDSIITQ

[10] = Chemical stability of the compound at pH 2 at 37 degC measured for 24 hrs by NMR analysis; format: physicochemical; settings: buffer, pH 2, 24 h
[11] = Chemical stability of the compound at pH 7.4 at 37 degC measured for 24 hrs by NMR analysis; format: physicochemical; settings: buffer, pH 7.4, 24 h
[12] = Aqueous solubility of the compound in water at pH 3 after 24 hrs; format: physicochemical
How it was run: (§3)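 Prepared from 10 mM DMSO stock as 250 μM in 50 mM acetic acid (pH 3) or 50 mM ammonium acetate (pH 7.4), 2.5% DMSO final, in filter plates. Filtrate diluted 1:2 and run on UPLC/UV/TOF-MS at 254 nm. Solubility from sample UV area versus a 250 μM standard in acetonitrile/buffer.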

Oryctolagus cuniculus = organism: Oryctolagus cuniculus; assay: Inhibition of rabbit kidney Na+/K+ ATPase hydrolytic activity assessed as inorganic phosphate production at 10 uM by malachite green staining-based colorimetric assay
How it was run: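 Na⁺,K⁺-ATPase membrane fragments prepared from rabbit kidney outer medulla and used at about 1 μg/mL protein. Buffer: 25 mM MOPS pH 7.0, 100 mM NaCl, 20 mM KCl, 3 mM MgCl₂. Test agent at 10 μM, with ouabain as reference. Pi release measured by malachite green colorimetry.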

CYP3A4 = assay: Metabolic stability in human liver microsomes assessed as compound ramining after 1 hr in presence of human recombinant CYP3A4; format: ADME, Microsome; settings: in the assay text read “assessed” for “in human liver microsomes assessed”, read-out: Stability
How it was run: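 Substrate at 1 μM final (0.25% organic solvent) incubated 1 h at 37 °C with recombinant hCYP3A4 (20 pmol/mL), with or without NADPH regenerating system. Stopped with acetonitrile. Result is % remaining from MS peak area with NADPH relative to without. CV typically within 10%.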

[13] = Aqueous solubility of the compound in water at pH 7.4 after 24 hrs; format: physicochemical; how it was run: as §3
[14] = target: T2, Chloroquine resistance transporter (Plasmodium falciparum) (UniProt Q9N623); assay: Inhibition of chloroquine-resistant Plasmodium falciparum Dd2 CRT expressed in Xenopus laevis oocytes assessed as reduction in [3H]-chloroquine uptake at 100 uM after 1.5 to 2 hrs; format: cell-based; settings: Oocyte
T2 sequence (whole entry): T1 sequence (Q9N623 whole entry)
How it was run: (§4)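 Oocytes injected with Dd2 or D10 PfCRT cRNA (20 ng per oocyte). Compound at 100 μM extracellular. [³H]CQ (0.3 μM) uptake measured 3−5 days post-injection over 1.5−2 h at 27.5 °C, in pH 6.0 medium containing 15 μM unlabeled CQ. 10 oocytes per treatment, five experiments. Compared by ANOVA with Tukey's test.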

[15] = target: T2, Chloroquine resistance transporter (Plasmodium falciparum); assay: Inhibition of chloroquine-sensitive Plasmodium falciparum D10 CRT expressed in Xenopus laevis oocytes assessed as [3H]-chloroquine uptake at 100 uM after 1.5 to 2 hrs; format: cell-based; settings: Oocyte; how it was run: as §4
Plasmodium berghei [16] = assay: Antiplasmodium activity against chloroquine-sensitive Plasmodium berghei ANKA infected in BALB/c mouse assessed as decrease in parasitemia administered as po until day 4 measured 24 hrs post last dose by Giemsa staining; format: functional
How it was run: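 P. berghei ANKA in female 5-week-old BALB/c mice (19 g), infected ip with 2 × 10⁷ parasitized erythrocytes. Fresh aqueous stocks (100 mg/mL) diluted 1.5-fold to give 6−7 doses from 4.4 to 50 mg/kg, given once daily by oral gavage starting 4 h post-infection through day 4. Parasitemia read from Giemsa tail-blood smears 24 h after last dose. ED50 from four-parameter logistic fit.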

[17] = Chemical stability of the compound at pH 7.4; format: physicochemical; settings: buffer
[18] = Intrinsic clearance in mouse liver microsomes at 1 uM; format: ADME, Microsome; settings: read-out: CLH
How it was run: (§5)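 Substrate at 1 μM with 0.2 mg/mL mouse or rat liver microsomal protein in 100 mM phosphate, pH 7.4. Reaction started with NADPH regenerating system (1 mM NADPH, 10 mM G6P, 0.4 U/mL G6PDH) and stopped with acetonitrile at intervals over 0−45 min, in duplicate. HPLC-MS depletion fitted monoexponentially; Clint = k × V/P.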

[19] = target: Potassium voltage-gated channel subfamily H member 2 (Rattus norvegicus); assay: Inhibition of rat ERG after 2 to 3 days by patch clamp assay
[20] = Intrinsic clearance in rat liver microsomes at 1 uM; format: ADME, Microsome; settings: read-out: CLH; how it was run: as §5
Plasmodium berghei [21] = assay: Antiplasmodium activity against chloroquine-sensitive Plasmodium berghei ANKA infected in BALB/c mouse assessed as decrease in parasitemia at 50 mg/kg, ip administered until day 4 measured 24 hrs post last dose by Giemsa staining; format: functional, organism-based; set-up: dose 50 mg/kg
How it was run: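 Peters 4-day test, P. berghei ANKA, female 5-week-old BALB/c mice infected ip with 2 × 10⁷ parasitized erythrocytes. Single group of six mice given 50 mg/kg ip daily, starting 4 h post-infection through day 4. Parasitemia counted on Giemsa tail-blood smears 24 h after final treatment.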

SMILES | IC50 (Plasmodium falciparum [1]) [nM] | IC50 (Plasmodium falciparum [2]) [nM] | Ratio IC50 (Plasmodium falciparum [3]) | CC50 at 24 h [4] [nM] | CC50 at 24 h [5] [nM] | further results
CCN(CC)Cc1cc(Nc2ccnc3cc(Cl)ccc23)ccc1O.Cl | 19 | 25 | 0.7 | – | – | –
CCN(CC)CCCC(C)Nc1ccnc2cc(Cl)ccc12 (configuration not stated) [CHLOROQUINE] | – | – | – | > 80000 | 31000 | –
CCCN1COc2cc(Nc3ccnc4cc(Cl)ccc34)ccc2C1 | 40 | 21 | 2 | – | – | Stability [6]: Stable; Stability [7]: Stable; Stability [8]: Unstable
CC(C)(C)NC(=O)[C@@H]1C[C@@H]2CCCC[C@@H]2CN1C[C@@H](O)[C@H](Cc1ccccc1)NC(=O)[C@H](CC(N)=O)NC(=O)c1ccc2ccccc2n1 | – | – | – | – | – | IC50 [9]: 13000 nM
O=c1c2ccc(Nc3ccnc4cc(Cl)ccc34)cc2ncn1Cc1ccc(CN2CCCC2)cc1 | 83 | 31 | 2.7 | – | – | –
CCN1CNc2cc(Nc3ccnc4cc(Cl)ccc34)ccc2C1 | 60 | 11 | 5.4 | – | – | Stability [10]: Stable; Stability [11]: Stable
Clc1ccc2c(Nc3ccc4c(c3)NCN(Cc3ccccc3)C4)ccnc2c1 | 67 | 53 | – | 40000 | 25000 | solubility at 24 h [12]: 122 µM (≈ 48.9 µg/mL); inhibition (Oryctolagus cuniculus): 35%; remaining at 1 h (CYP3A4): 18%; solubility ([13]; buffer, pH 7.4, 24 h, BLD = below limit of detection): BLD; inhibition [14]: Active; Stability [10]: Stable; inhibition [15]: inactive; IC50 [9]: 228000 nM; Stability [11]: Stable; ED50 (Plasmodium berghei [16]): 15.7 mg/kg
O=C1c2ccc(Nc3ccnc4cc(Cl)ccc34)cc2NCN1Cc1ccccc1 | > 1000 | > 1000 | – | – | – | –
CCn1cnc2cc(Nc3ccnc4cc(Cl)ccc34)ccc2c1=O | > 1000 | > 1000 | – | – | – | –
C[C@@H]1O[C@@H](O[C@H]2C[C@@H](O)[C@]3(CO)[C@H]4[C@H](O)C[C@]5(C)[C@@H](C6=CC(=O)OC6)CC[C@]5(O)[C@@H]4CC[C@]3(O)C2)[C@H](O)[C@H](O)[C@H]1O | – | – | – | – | – | inhibition (Oryctolagus cuniculus): Active
CCCn1cnc2cc(Nc3ccnc4cc(Cl)ccc34)ccc2c1=O | > 1000 | > 1000 | – | – | – | –
CCN(CC)Cc1ccc(Nc2ccnc3cc(Cl)ccc23)cc1O [ISOQUINE] | 31 | 27 | 1.1 | – | – | –
CCCN1CNc2cc(Nc3ccnc4cc(Cl)ccc34)ccc2C1 | 53 | 21 | 2.5 | 17000 | 5700 | solubility at 24 h [12]: 231 µM (≈ 81.5 µg/mL); inhibition (Oryctolagus cuniculus): 35%; remaining at 1 h (CYP3A4): 43%; solubility at 24 h ([13]; water, pH 7.4): 53 µM (≈ 18.7 µg/mL); inhibition [14]: Active; Stability [17]: 100%; Stability [10]: Stable; microsomal CLint at 1 µM [18]: 219 µL/min/mg; IC50 [19]: 22 nM; inhibition (INH) ([19]; rat): Dose-dependent effect; inhibition [15]: inactive; microsomal CLint at 1 µM [20]: 121 µL/min/mg; Stability [11]: Stable; ED50 (Plasmodium berghei [16]): 8.74 mg/kg
O=c1c2ccc(Nc3ccnc4cc(Cl)ccc34)cc2ncn1Cc1ccccc1 | > 1000 | > 1000 | – | – | – | –
Clc1ccc2c(Nc3ccc4c(c3)OCN(Cc3ccccc3)C4)ccnc2c1 | 31 | 38 | 0.8 | 40000 | 15000 | Stability [6]: Stable; Stability [7]: Stable; Stability [8]: Unstable
CCN1COc2cc(Nc3ccnc4cc(Cl)ccc34)ccc2C1 | 72 | 23 | 3.1 | 29000 | 6000 | Activity (Plasmodium berghei [21]): Active; Stability [6]: Stable; Stability [7]: Stable; Stability [8]: Unstable
